Experimental data from ChEMBL document CHEMBL1129793, “Quantitative structure-activity relationships for the in vitro antimycobacterial activity of pyrazinoic acid esters” (J Med Chem, 1996).

test system: not listed separately; test: Partition coefficient (logP); assay type: physicochemical; conditions: octanol/water

Row | SMILES | logP
1 | CCCCCC(C)OC(=O)c1cnc(Cl)cn1 (configuration not stated) | 3
2 | CCCCCC(C)(CCCC)OC(=O)c1cnc(Cl)cn1 (configuration not stated) | 5.3
3 | CC(C)COC(=O)c1cnc(Cl)cn1 | 1.97
4 | CCCCCCCC(C)OC(=O)c1cnc(Cl)cn1 (configuration not stated) | 4.14
5 | CCCCCCCCCOC(=O)c1cnc(Cl)cn1 | 4.98
6 | CCCCCCCCCCCOC(=O)c1cnc(Cl)cn1 | 5.98
7 | CCCCCCCCCCOC(=O)c1cnc(F)cn1 | 5.08
8 | CCCCCCC(C)(C)OC(=O)c1cnc(Cl)cn1 | 4.39
9 | COC(=O)c1cnc(I)cn1 | 0.91
10 | CCCCCCC(C)OC(=O)c1cnc(Cl)cn1 (configuration not stated) | 3.63
11 | CCCCCCCCOC(=O)c1cnc(Cl)cn1 | 4.48
12 | CCCCCCCCC(C)(C)OC(=O)c1cnc(Cl)cn1 | 5.51
13 | CCCCCCCCCCOC(=O)c1cnccn1 | 4.58
14 | CCCOC(=O)c1cnc(Cl)cn1 | 1.67
15 | O=C(OCc1ccccc1)c1cnc(Cl)cn1 | 2.39
16 | CCCCCC(CC)OC(=O)c1cnc(Cl)cn1 (configuration not stated) | 4.24
17 | CCC(C)(CC)OC(=O)c1cnc(Cl)cn1 | 2.74

test system: Mycobacterium avium; test: In vitro activity against Mycobacterium avium (MAC-101).; assay type: functional; conditions: not given
In short: (§1)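 Broth macrodilution MIC. Cultures were grown in modified Middlebrook 7H10 broth (agar and malachite green omitted) with 10% OADC and 0.05% Tween 80, shaken at 37 °C for 3 days, then diluted in 7H10 broth to 1 Klett unit/mL. Test agents were dissolved in water or DMSO and filter-sterilised, then serially diluted 2-fold in 7H10 broth at pH 5.8. Tubes were shaken at 37 °C for 7–10 days, with a drug-free control. MIC was the lowest concentration with no visible turbidity, expressed in mmol/L.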

Row | SMILES | Log 1/MMIC
18 | CCCCCC(C)OC(=O)c1cnc(Cl)cn1 (configuration not stated) | 0.904
19 | CCCCCC(C)(CCCC)OC(=O)c1cnc(Cl)cn1 (configuration not stated) | 0.087
20 | CC(C)COC(=O)c1cnc(Cl)cn1 | 0.526
21 | CCCCCCCC(C)OC(=O)c1cnc(Cl)cn1 (configuration not stated) | 0.949
22 | CCCCCCCCCOC(=O)c1cnc(Cl)cn1 | 0.949
23 | CCCCCCCCCCCOC(=O)c1cnc(Cl)cn1 | 1.291
24 | CCCCCCCCCCOC(=O)c1cnc(F)cn1 | 0.946
25 | CCCCCCC(C)(C)OC(=O)c1cnc(Cl)cn1 | 0.648
26 | COC(=O)c1cnc(I)cn1 | 0.013
27 | CCCCCCC(C)OC(=O)c1cnc(Cl)cn1 (configuration not stated) | 0.927
28 | CCCCCCCCOC(=O)c1cnc(Cl)cn1 | 1.228
29 | CCCCCCCCC(C)(C)OC(=O)c1cnc(Cl)cn1 | 0.388
30 | CCCCCCCCCCOC(=O)c1cnccn1 | 0.917
31 | CCCOC(=O)c1cnc(Cl)cn1 | 1.098
32 | O=C(OCc1ccccc1)c1cnc(Cl)cn1 | 1.493
33 | CCCCCC(CC)OC(=O)c1cnc(Cl)cn1 (configuration not stated) | 0.626
34 | CCC(C)(CC)OC(=O)c1cnc(Cl)cn1 | -0.023

test system: not listed separately; test: T1/2 in equine serum; assay type: ADME, organism-based, Equus caballus; conditions: horse
In short: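 Ester from a 1 mg/mL stock was mixed with 5% aqueous equine serum in 0.01 M KH2PO4, pH 7.2. Remaining ester was measured by isocratic reverse-phase HPLC (80% acetonitrile/20% 0.1 M sodium acetate, pH 5.0), with UV detection at 265 nm against a standard curve. Half-life is the time to 50% conversion to the acid.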

Row | SMILES | half-life [min]
35 | CCCCCC(C)OC(=O)c1cnc(Cl)cn1 (configuration not stated) | 16.2
36 | CCCCCC(C)(CCCC)OC(=O)c1cnc(Cl)cn1 (configuration not stated) | 390
37 | CC(C)COC(=O)c1cnc(Cl)cn1 | 11.8
38 | CCCCCCCC(C)OC(=O)c1cnc(Cl)cn1 (configuration not stated) | 30
39 | CCCCCCCCCOC(=O)c1cnc(Cl)cn1 | 2.3
40 | CCCCCCCCCCCOC(=O)c1cnc(Cl)cn1 | 6
41 | CCCCCCCCCCOC(=O)c1cnc(F)cn1 | 4
42 | CCCCCCC(C)(C)OC(=O)c1cnc(Cl)cn1 | 510
43 | COC(=O)c1cnc(I)cn1 | 200
44 | CCCCCCC(C)OC(=O)c1cnc(Cl)cn1 (configuration not stated) | 28.2
45 | CCCCCCCCOC(=O)c1cnc(Cl)cn1 | 1.3
46 | CCCCCCCCC(C)(C)OC(=O)c1cnc(Cl)cn1 | 957
47 | CCCCCCCCCCOC(=O)c1cnccn1 | 0.8
48 | CCCOC(=O)c1cnc(Cl)cn1 | 18.7
49 | O=C(OCc1ccccc1)c1cnc(Cl)cn1 | 5
50 | CCCCCC(CC)OC(=O)c1cnc(Cl)cn1 (configuration not stated) | 7
51 | CCC(C)(CC)OC(=O)c1cnc(Cl)cn1 | 1020

test system: Mycobacterium tuberculosis; test: In vitro activity against Mycobacterium tuberculosis (ATCC 27294); assay type: functional; conditions: not given; in short: as §1

Row | SMILES | Log 1/MMIC
52 | CCCCCC(C)OC(=O)c1cnc(Cl)cn1 (configuration not stated) | 3.631
53 | CCCCCC(C)(CCCC)OC(=O)c1cnc(Cl)cn1 (configuration not stated) | 1.893
54 | CC(C)COC(=O)c1cnc(Cl)cn1 | 2.031
55 | CCCCCCCC(C)OC(=O)c1cnc(Cl)cn1 (configuration not stated) | 2.455
56 | CCCCCCCCCOC(=O)c1cnc(Cl)cn1 | 3.977
57 | CCCCCCCCCCCOC(=O)c1cnc(Cl)cn1 | 3.097
58 | CCCCCCCCCCOC(=O)c1cnc(F)cn1 | 2.15
59 | CCCCCCC(C)(C)OC(=O)c1cnc(Cl)cn1 | 3.057
60 | COC(=O)c1cnc(I)cn1 | 1.218
61 | CCCCCCCCOC(=O)c1cnc(Cl)cn1 | 3.654
62 | CCCCCCCCC(C)(C)OC(=O)c1cnc(Cl)cn1 | 1.592
63 | CCCCCCCCCCOC(=O)c1cnccn1 | 2.723
64 | CCCOC(=O)c1cnc(Cl)cn1 | 3.524
65 | CCCCCC(CC)OC(=O)c1cnc(Cl)cn1 (configuration not stated) | 2.734
66 | CCC(C)(CC)OC(=O)c1cnc(Cl)cn1 | 1.482

test system: Mycobacterium avium; test: In vitro activity against Mycobacterium avium (ATCC 49601).; assay type: functional; conditions: not given; in short: as §1

Row | SMILES | Log 1/MMIC
67 | CCCCCC(C)OC(=O)c1cnc(Cl)cn1 (configuration not stated) | 0.904
68 | CCCCCC(C)(CCCC)OC(=O)c1cnc(Cl)cn1 (configuration not stated) | 0.087
69 | CC(C)COC(=O)c1cnc(Cl)cn1 | 0.526
70 | CCCCCCCC(C)OC(=O)c1cnc(Cl)cn1 (configuration not stated) | 0.949
71 | CCCCCCCCCOC(=O)c1cnc(Cl)cn1 | 1.25
72 | CCCCCCCCCCCOC(=O)c1cnc(Cl)cn1 | 1.592
73 | CCCCCCCCCCOC(=O)c1cnc(F)cn1 | 0.946
74 | CCCCCCC(C)(C)OC(=O)c1cnc(Cl)cn1 | 0.648
75 | COC(=O)c1cnc(I)cn1 | 0.013
76 | CCCCCCC(C)OC(=O)c1cnc(Cl)cn1 (configuration not stated) | 0.927
77 | CCCCCCCCOC(=O)c1cnc(Cl)cn1 | 1.228
78 | CCCCCCCCC(C)(C)OC(=O)c1cnc(Cl)cn1 | 0.388
79 | CCCCCCCCCCOC(=O)c1cnccn1 | 1.519
80 | CCCOC(=O)c1cnc(Cl)cn1 | 1.098
81 | O=C(OCc1ccccc1)c1cnc(Cl)cn1 | 1.794
82 | CCCCCC(CC)OC(=O)c1cnc(Cl)cn1 (configuration not stated) | 0.927
83 | CCC(C)(CC)OC(=O)c1cnc(Cl)cn1 | -0.023

test system: Mycobacterium tuberculosis; test: In vitro activity against Mycobacterium tuberculosis (ATCC 35801); assay type: functional; conditions: not given; in short: as §1

Row | SMILES | Log 1/MMIC
84 | CCCCCC(C)OC(=O)c1cnc(Cl)cn1 (configuration not stated) | 2.711
85 | CCCCCC(C)(CCCC)OC(=O)c1cnc(Cl)cn1 (configuration not stated) | 1.592
86 | CC(C)COC(=O)c1cnc(Cl)cn1 | 2.934
87 | CCCCCCCC(C)OC(=O)c1cnc(Cl)cn1 (configuration not stated) | 2.756
88 | CCCCCCCCCOC(=O)c1cnc(Cl)cn1 | 2.455
89 | CCCCCCCCCCCOC(=O)c1cnc(Cl)cn1 | 2.796
90 | CCCCCCCCCCOC(=O)c1cnc(F)cn1 | 1.849
91 | CCCCCCC(C)(C)OC(=O)c1cnc(Cl)cn1 | 1.852
92 | COC(=O)c1cnc(I)cn1 | 1.218
93 | CCCCCCCCC(C)(C)OC(=O)c1cnc(Cl)cn1 | 2.796
94 | CCCCCCCCCCOC(=O)c1cnccn1 | 3.024
95 | CCCOC(=O)c1cnc(Cl)cn1 | 3.825
96 | O=C(OCc1ccccc1)c1cnc(Cl)cn1 | 2.697
97 | CCCCCC(CC)OC(=O)c1cnc(Cl)cn1 (configuration not stated) | 3.035
98 | CCC(C)(CC)OC(=O)c1cnc(Cl)cn1 | 1.482

test system: Mycobacterium tuberculosis; test: In vitro activity against Mycobacterium tuberculosis (ATCC 35828); assay type: functional; conditions: not given; in short: as §1

Row | SMILES | Log 1/MMIC
99 | CCCCCC(C)OC(=O)c1cnc(Cl)cn1 (configuration not stated) | 3.631
100 | CC(C)COC(=O)c1cnc(Cl)cn1 | 2.031
101 | CCCCCCCC(C)OC(=O)c1cnc(Cl)cn1 (configuration not stated) | 2.153
102 | CCCCCCCCCOC(=O)c1cnc(Cl)cn1 | 3.977
103 | CCCCCCCCCCCOC(=O)c1cnc(Cl)cn1 | 2.796
104 | CCCCCCCCCCOC(=O)c1cnc(F)cn1 | 1.849
105 | CCCCCCC(C)(C)OC(=O)c1cnc(Cl)cn1 | 3.057
106 | COC(=O)c1cnc(I)cn1 | 1.218
107 | CCCCCCCCC(C)(C)OC(=O)c1cnc(Cl)cn1 | 1.592
108 | CCCCCCCCCCOC(=O)c1cnccn1 | 3.024
109 | CCCCCC(CC)OC(=O)c1cnc(Cl)cn1 (configuration not stated) | 3.035
110 | CCC(C)(CC)OC(=O)c1cnc(Cl)cn1 | 1.783

test system: Mycobacterium kansasii; test: in vitro activity against Mycobacterium kansasii (SWK).; assay type: functional; conditions: not given
In short: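 M. kansasii clinical isolate SWK was grown 3 days at 37 °C with shaking in modified Middlebrook 7H10 broth with 10% OADC and 0.05% Tween 80, then diluted. It was tested in serial 2-fold dilutions in 7H10 broth at pH 5.8, shaken at 37 °C for 7–10 days, with a drug-free control. MIC was the lowest concentration giving no visible turbidity, expressed in mmol/L.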

Row | SMILES | Log 1/MMIC
111 | CCCCCC(C)OC(=O)c1cnc(Cl)cn1 (configuration not stated) | 3.313
112 | CCCCCC(C)(CCCC)OC(=O)c1cnc(Cl)cn1 (configuration not stated) | 1.291
113 | CC(C)COC(=O)c1cnc(Cl)cn1 | 2.33
114 | CCCCCCCC(C)OC(=O)c1cnc(Cl)cn1 (configuration not stated) | 3.977
115 | CCCCCCCCCOC(=O)c1cnc(Cl)cn1 | 3.358
116 | CCCCCCCCCCCOC(=O)c1cnc(Cl)cn1 | 3.717
117 | CCCCCCCCCCOC(=O)c1cnc(F)cn1 | 2.451
118 | CCCCCCC(C)(C)OC(=O)c1cnc(Cl)cn1 | 2.455
119 | COC(=O)c1cnc(I)cn1 | 1.519
120 | CCCCCCC(C)OC(=O)c1cnc(Cl)cn1 (configuration not stated) | 3.035
121 | CCCCCCCCOC(=O)c1cnc(Cl)cn1 | 3.955
122 | CCCCCCCCC(C)(C)OC(=O)c1cnc(Cl)cn1 | 2.194
123 | CCCCCCCCCCOC(=O)c1cnccn1 | 3.723
124 | CCCOC(=O)c1cnc(Cl)cn1 | 2.904
125 | O=C(OCc1ccccc1)c1cnc(Cl)cn1 | 2.396
126 | CCCCCC(CC)OC(=O)c1cnc(Cl)cn1 (configuration not stated) | 3.955
127 | CCC(C)(CC)OC(=O)c1cnc(Cl)cn1 | 2.084
